In brackets after ≈: the same amount, converted by molar mass. Activity calls are given as the source filed them. The calls are words filed in the database; no cut-off is given here.
Assays:
Type in all cases: functional
Candida albicans [1] = test: Antifungal activity against Candida albicans NCIM 3100 assessed as inhibition of fungal growth incubated for 48 to 72 hrs by broth microdilution susceptibility method
Outline: (§1)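 Tube micro-dilution in Sabouraud liquid medium. Stocks were made in DMSO and serially diluted twofold in broth to final […]. Tubes inoculated with organisms grown in potato dextrose broth and held 48-72 h at 30 C. MIC is the lowest concentration with no growth. DMSO and uninoculated-media controls were included, in triplicate.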

Candida albicans [2] = test: Antifungal activity against Candida albicans NCIM 3100 assessed as zone of inhibition at 80 ug/well incubated for 48 to 72 hrs by agar well diffusion method; conditions: for zone of inhibition at 80 µg/disc: read-out: IZ
Outline: (§2)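 Fungi kept on potato dextrose agar slants and grown in potato dextrose broth. 500 microlitres of 48-72 h spore suspension swabbed onto Mueller Hinton agar. Compounds in DMSO loaded into 5 mm wells, with a DMSO vehicle plate and fluconazole/ravuconazole positive-control plate. Incubated 48-72 h at 30 C. Clear zone measured in mm, mean of five replicates.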

[3] = system: Staphylococcus epidermidis; test: Antibacterial activity against Staphylococcus albus NCIM 2178 assessed as zone of inhibition at 80 ug/well incubated for 24 to 48 hrs by agar well diffusion method; conditions: for zone of inhibition at 80 µg/disc: read-out: IZ
Outline: (§3)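 Strains from NCIM kept on nutrient agar slants at 4 C and grown overnight at 37 C in nutrient broth. 500 microlitres of 24-48 h culture swabbed onto nutrient agar. Compounds in DMSO loaded into 5 mm wells, with a DMSO vehicle plate and streptomycin reference. Incubated 24-48 h at 37 C. Zone of inhibition measured in mm and averaged over 4 replicates.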

Aspergillus niger [4] = test: Antifungal activity against Aspergillus niger NCIM 504 assessed as inhibition of fungal growth incubated for 48 to 72 hrs by broth microdilution susceptibility method; outline: as §1
Rhodotorula glutinis [5] = test: Antifungal activity against Rhodotorula glutinis NCIM 3168 assessed as zone of inhibition at 80 ug/well incubated for 48 to 72 hrs by agar well diffusion method; conditions: for zone of inhibition at 80 µg/disc: read-out: IZ; outline: as §2
Escherichia coli = test: Antibacterial activity against Escherichia coli NCIM 2574 assessed as zone of inhibition at 80 ug/well incubated for 24 to 48 hrs by agar well diffusion method; conditions: for zone of inhibition at 80 µg/disc: read-out: IZ; outline: as §3
Proteus mirabilis = test: Antibacterial activity against Proteus mirabilis NCIM 2388 assessed as zone of inhibition at 80 ug/well incubated for 24 to 48 hrs by agar well diffusion method; outline: as §3
Rhodotorula glutinis [6] = test: Antifungal activity against Rhodotorula glutinis NCIM 3168 assessed as inhibition of fungal growth incubated for 48 to 72 hrs by broth microdilution susceptibility method; outline: as §1
Aspergillus niger [7] = test: Antifungal activity against Aspergillus niger NCIM 504 assessed as zone of inhibition at 80 ug/well incubated for 48 to 72 hrs by agar well diffusion method; conditions: for zone of inhibition at 80 µg/disc: read-out: IZ; outline: as §2

Structure (SMILES)	MIC (Candida albicans [1])	zone of inhibition at 80 µg/disc (Candida albicans [2]) [mm]	zone of inhibition at 80 µg/disc [3] [mm]	MIC (Aspergillus niger [4])	zone of inhibition at 80 µg/disc (Rhodotorula glutinis [5]) [mm]	zone of inhibition at 80 µg/disc (Escherichia coli) [mm]	inhibition zone (IZ) (Proteus mirabilis)	MIC (Rhodotorula glutinis [6])	zone of inhibition at 80 µg/disc (Aspergillus niger [7]) [mm]	inhibition zone (IZ) [3]	inhibition zone (IZ) (Rhodotorula glutinis [5])	inhibition zone (IZ) (Escherichia coli)	inhibition zone (IZ) (Aspergillus niger [7])	inhibition zone (IZ) (Candida albicans [2])	zone of inhibition at 80 µg/disc (Proteus mirabilis; read-out: IZ) [mm]
Cc1nc(-c2ccc(Cl)cc2)sc1-c1nn(-c2ccccc2)cc1-c1cn(Cc2ccc(Br)cc2)nn1	250 µg/mL (≈ 425 µM)	17.6	11.8	62.5 µg/mL (≈ 106 µM)	18.8	11	inactive	62.5 µg/mL (≈ 106 µM)	12						
Cc1nc(-c2ccc(Br)cc2)sc1-c1nn(-c2ccccc2)cc1-c1cn(Cc2ccc(Br)cc2)nn1	inactive	15		inactive			inactive	inactive		inactive	inactive	inactive	inactive		
Cc1nc(-c2ccccc2)sc1-c1nn(-c2ccccc2)cc1-c1cn(Cc2ccc(Br)cc2)nn1	125 µg/mL (≈ 226 µM)	16.4	13	62.5 µg/mL (≈ 113 µM)	17.5	12	inactive	62.5 µg/mL (≈ 113 µM)	14						
Cc1nc(-c2ccc(Cl)cc2)sc1-c1nn(-c2ccccc2)cc1-c1cn(Cc2ccccc2)nn1	500 µg/mL (≈ 982 µM)	15.2	11	31.2 µg/mL (≈ 61.4 µM)	15.2	12.8	inactive	125 µg/mL (≈ 246 µM)	12.3						
Cc1nc(-c2ccc(Br)cc2)sc1-c1nn(-c2ccccc2)cc1-c1cn(Cc2ccccc2)nn1	125 µg/mL (≈ 226 µM)	14.6	14.6	62.5 µg/mL (≈ 113 µM)	16.2	11.5	inactive	62.5 µg/mL (≈ 113 µM)	13.4						
Cc1ccc(Cn2cc(-c3cn(-c4ccccc4)nc3-c3sc(-c4ccc(Cl)cc4)nc3C)nn2)cc1	250 µg/mL (≈ 478 µM)	13.8	12	125 µg/mL (≈ 239 µM)	11.4	12.4	inactive	125 µg/mL (≈ 239 µM)	11.4						
Cc1nc(-c2ccc(F)cc2)sc1-c1nn(-c2ccccc2)cc1-c1cn(Cc2ccc(Cl)cc2)nn1	inactive	10.4	11.8	31.2 µg/mL (≈ 59.3 µM)	14.5		inactive	125 µg/mL (≈ 237 µM)	13.5			inactive			
Cc1nc(-c2ccccc2)sc1-c1nn(-c2ccccc2)cc1-c1cn(Cc2ccc(Cl)cc2)nn1	inactive	11.5	12.2	31.2 µg/mL (≈ 61.4 µM)	19	13.2	inactive	62.5 µg/mL (≈ 123 µM)	13.6						
Cc1ccc(-c2nc(C)c(-c3nn(-c4ccccc4)cc3-c3cn(Cc4ccc(Br)cc4)nn3)s2)cc1	125 µg/mL (≈ 220 µM)	14	12.2	31.2 µg/mL (≈ 55.1 µM)	18.8	11	inactive	62.5 µg/mL (≈ 110 µM)	14.4						
Cc1nc(-c2ccc(Cl)cc2)sc1-c1nn(-c2ccccc2)cc1-c1cn(Cc2ccc(Cl)cc2)nn1	inactive	11.3	11.5	125 µg/mL (≈ 230 µM)	14	9.8	inactive	62.5 µg/mL (≈ 115 µM)	12.3						
Cc1nc(-c2ccc(Cl)cc2)sc1-c1nn(-c2ccccc2)cc1-c1cn(Cc2ccc(F)cc2)nn1	250 µg/mL (≈ 474 µM)	13.8	11.3	62.5 µg/mL (≈ 119 µM)	20	12.2	inactive	125 µg/mL (≈ 237 µM)	12.5						
Cc1nc(-c2ccc(F)cc2)sc1-c1nn(-c2ccccc2)cc1-c1cn(Cc2ccc(Br)cc2)nn1	125 µg/mL (≈ 219 µM)	14.4	11.4	125 µg/mL (≈ 219 µM)	16.5		inactive	62.5 µg/mL (≈ 109 µM)	16.8			inactive			
OC(Cn1cncn1)(Cn1cncn1)c1ccc(F)cc1F [FLUCONAZOLE]	7.81 µg/mL (≈ 25.5 µM)	20.2		7.81 µg/mL (≈ 25.5 µM)	25.3		inactive	7.81 µg/mL (≈ 25.5 µM)	18.4	inactive		inactive			
Cc1ccc(Cn2cc(-c3cn(-c4ccccc4)nc3-c3sc(-c4ccc(Br)cc4)nc3C)nn2)cc1	inactive	14.6	12.6	31.2 µg/mL (≈ 55.1 µM)	13.3	11.6	inactive	125 µg/mL (≈ 220 µM)	12.4						
C[C@@H](c1nc(-c2ccc(C#N)cc2)cs1)[C@](O)(Cn1cncn1)c1ccc(F)cc1F [RAVUCONAZOLE]	7.81 µg/mL (≈ 17.9 µM)	28.6		31.2 µg/mL (≈ 71.4 µM)	20.1		inactive	15.6 µg/mL (≈ 35.7 µM)	20.2	inactive		inactive			
Cc1nc(-c2ccccc2)sc1-c1nn(-c2ccccc2)cc1-c1cn(Cc2ccc(F)cc2)nn1	125 µg/mL (≈ 254 µM)	15.8	10	125 µg/mL (≈ 254 µM)	14.6	11	inactive	125 µg/mL (≈ 254 µM)	16.4						
CN[C@@H]1[C@H](O[C@H]2[C@H](O[C@H]3[C@H](O)[C@@H](O)[C@H](N=C(N)N)[C@@H](O)[C@@H]3N=C(N)N)O[C@@H](C)[C@]2(O)C=O)O[C@@H](CO)[C@H](O)[C@H]1O [STREPTOMYCIN]			21.6			25					inactive		inactive	inactive	18.5
Cc1nc(-c2ccccc2)sc1-c1nn(-c2ccccc2)cc1-c1cn(Cc2ccccc2)nn1	inactive			inactive			inactive	inactive							
Cc1ccc(Cn2cc(-c3cn(-c4ccccc4)nc3-c3sc(-c4ccccc4)nc3C)nn2)cc1	inactive	11.8		31.2 µg/mL (≈ 64 µM)	19.5	10	inactive	inactive	14	inactive					
Cc1nc(-c2ccc(Br)cc2)sc1-c1nn(-c2ccccc2)cc1-c1cn(Cc2ccc(Cl)cc2)nn1	125 µg/mL (≈ 213 µM)	14.8		62.5 µg/mL (≈ 106 µM)	14.8	11	inactive	125 µg/mL (≈ 213 µM)	13.5	inactive					
Cc1ccc(-c2nc(C)c(-c3nn(-c4ccccc4)cc3-c3cn(Cc4ccccc4)nn3)s2)cc1	125 µg/mL (≈ 256 µM)	15.8	11.2	62.5 µg/mL (≈ 128 µM)	18.4		inactive	125 µg/mL (≈ 256 µM)				inactive	inactive		
Cc1ccc(-c2nc(C)c(-c3nn(-c4ccccc4)cc3-c3cn(Cc4ccc(F)cc4)nn3)s2)cc1	inactive	12.5	11.2	62.5 µg/mL (≈ 123 µM)	16.2	10.6	inactive	125 µg/mL (≈ 247 µM)	16.3						
